The structures appear in SMILES notation. Read-outs that look alike come from different tables or passages of the source.

Data set [1] addresses T1, DENV NS3h (Dengue virus type 2, UniProt Q91H74). In kind it is biochemical. As to conditions: read-out: DENV ATPase IC50; DENV NS3h-catalyzed ATP hydrolysis; 100 μM ATP, poly(U) RNA, pH 7.5.
For data set [2], the target named is T2, HCV NS3h (Hepatitis C virus genotype 1b, UniProt Q9WMX2). Conditions: read-out: HCV DNA-helicase IC50; HCV NS3h DNA unwinding; ref Li et al.[36]; cited from earlier work.
Data set [3] addresses T2, HCV NS3h. Kind of data set: HCV NS3h RNA unwinding assay. Type of data set: biochemical. Conditions: read-out: HCV RNA-helicase IC50, values without asterisk.
For data set [4], the target named is T1, DENV NS3h. In kind it is biochemical. Conditions: for IC50: read-out: DENV RNA-helicase IC50, DENV NS3h RNA unwinding, 100 nM DENV helicase.
Data set [5] has as its target T2, HCV NS3h. Kind of data set: HCV NS3h-catalyzed ATP hydrolysis assay. In kind it is biochemical. As to conditions: read-out: HCV ATPase IC50. Summed up:
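HCV NS3h (4 nM) in 25 mM Tris pH 7.5, 1.25 mM MgCl2, 100 μM ATP, 15 μM poly(U) RNA (as nucleotide), 33 μg/mL BSA, 0.07% Tween 20, 0.3 mM DTT, 0.6% DMSO. Started with MgCl2; 30 min at 23 °C. Released phosphate read at 620 nm with Biomol Green. Scaled to 6.7 μM ATA (100%) and DMSO (0%). IC50 from variable-slope nonlinear fit.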

The test system of data set [6] is herpes simplex virus helicase. Conditions: read-out: helicase-catalyzed ATP hydrolysis IC50, cited from earlier work.
Data set [7] relates to West Nile virus (Kunjin subtype). The data set can be described thus: West Nile virus. Type of data set: cell-based. Conditions: 50 μM compound, BHK cells, 72 h.
Data set [8] has as its system subgenomic DENV-2 replicon. Kind of data set: DENV subgenomic replicon assay. On the technique in general: A replicon is a self-replicating genome or part of one, used to study replication in cells.

T2 sequence (Q9WMX2 1192-1657): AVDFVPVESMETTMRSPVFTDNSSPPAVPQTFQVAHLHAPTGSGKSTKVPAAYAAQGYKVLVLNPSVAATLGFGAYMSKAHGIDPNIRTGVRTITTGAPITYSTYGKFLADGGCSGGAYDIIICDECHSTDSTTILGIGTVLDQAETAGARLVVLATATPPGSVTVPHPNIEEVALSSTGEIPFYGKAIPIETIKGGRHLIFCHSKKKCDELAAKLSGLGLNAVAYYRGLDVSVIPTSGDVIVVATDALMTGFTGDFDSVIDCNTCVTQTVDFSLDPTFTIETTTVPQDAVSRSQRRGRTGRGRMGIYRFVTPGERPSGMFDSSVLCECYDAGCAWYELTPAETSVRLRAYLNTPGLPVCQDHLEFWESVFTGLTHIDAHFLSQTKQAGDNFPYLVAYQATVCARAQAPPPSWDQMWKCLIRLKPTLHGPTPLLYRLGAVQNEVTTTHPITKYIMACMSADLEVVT
T1 sequence (Q91H74 1646-2093 limits assumed): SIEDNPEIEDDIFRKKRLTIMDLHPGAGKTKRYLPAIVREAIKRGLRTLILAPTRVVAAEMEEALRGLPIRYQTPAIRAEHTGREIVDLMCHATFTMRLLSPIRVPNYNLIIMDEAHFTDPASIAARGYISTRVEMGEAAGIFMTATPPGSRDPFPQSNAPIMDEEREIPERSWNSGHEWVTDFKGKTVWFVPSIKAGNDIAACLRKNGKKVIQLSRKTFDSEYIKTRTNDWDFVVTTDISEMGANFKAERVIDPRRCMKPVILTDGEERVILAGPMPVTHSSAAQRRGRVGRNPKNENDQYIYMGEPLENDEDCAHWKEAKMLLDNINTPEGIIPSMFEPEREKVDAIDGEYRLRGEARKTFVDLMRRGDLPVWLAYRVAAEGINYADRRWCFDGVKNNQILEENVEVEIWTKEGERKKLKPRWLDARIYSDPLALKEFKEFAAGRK

As for `Cc1ccc2nc(-c3ccc4nc(-c5ccc(NC(=O)c6ccc(Cl)cc6)cc5)sc4c3)sc2c1S(=O)(=O)O` [compound 6], the IC50 in data set [1] was 1.4 ± 0.2 µM; in data set [2], 3.4 ± 0.3 µM; in data set [3], 3.3 ± 1 µM; in data set [4], 5.6 ± 1.2 µM; in data set [5] it was 53 ± 4 µM.

Regarding `Cc1ccc2nc(-c3ccc4nc(-c5ccc(NC(=O)c6ccc(NC(=O)OCC7c8ccccc8-c8ccccc87)cc6)cc5)sc4c3)sc2c1S(=O)(=O)O` [compound 12], the IC50 is 1.3 ± 0.3 µM in data set [1]; 5.4 ± 1 µM in data set [2]; 2.8 ± 1 µM in data set [3]; 3.5 ± 1.7 µM in data set [4]; 39 ± 31 µM in data set [5].

`Cc1ccc2nc(-c3ccc4nc(-c5ccc(NC(=O)c6ccc(C(F)(F)F)cc6)cc5)sc4c3)sc2c1S(=O)(=O)O` [compound 8]: the IC50 in data set [1] is 1.2 ± 0.2 µM; in data set [2] it was 1.8 ± 0.4 µM; in data set [3], 2.8 ± 2 µM; in data set [4] it was 5.2 ± 0.6 µM; in data set [5], 111 ± 60 µM.

As to `Cc1ccc2nc(-c3ccc4nc(-c5ccc(NC(=O)c6cc(F)ccc6C(F)(F)F)cc5)sc4c3)sc2c1S(=O)(=O)O` [compound 22], the IC50 is 7.2 ± 0.8 µM in data set [1], 19 ± 15 µM in data set [2] and 65 ± 10 µM in data set [5].

With `Cc1ccc2nc(-c3ccc4nc(-c5ccc(NC(=O)c6cc(C(F)(F)F)cc(C(F)(F)F)c6)cc5)sc4c3)sc2c1S(=O)(=O)O.N` [compound 20], the IC50 was 63 ± 20 µM in data set [1], 7.7 ± 1.8 µM in data set [4] and above 200 µM in data set [5]. Besides, in data set [4] (DENV NS3h, unwinding vs ATPase), the “times less compound needed to inhibit RNA unwinding than ATP hydrolysis” value is “about 8 times”.

Regarding `COc1ccc(C(=O)Nc2ccc(-c3nc4ccc(-c5nc6ccc(C)c(S(=O)(=O)O)c6s5)cc4s3)cc2)cc1` [compound 4], the figures for the IC50 in data set [1], in data set [2] and in data set [5] were 3 ± 0.5 µM, 10 ± 2.6 µM and 115 ± 14 µM, respectively.

In the case of `Cc1ccc2nc(-c3ccc4nc(-c5ccc(NC(=O)c6ccccc6)cc5)sc4c3)sc2c1S(=O)(=O)O` [compound 1], the IC50 in data set [1] was 5.3 ± 1.2 µM; in data set [2], 11 ± 1.5 µM; in data set [3] it was 8.5 ± 2 µM; in data set [5], 69 ± 6 µM.

`Cc1ccc2nc(-c3ccc4nc(-c5ccc(NC(=O)c6c(F)cccc6C(F)(F)F)cc5)sc4c3)sc2c1S(=O)(=O)O` [compound 17]: the half-inhibitory concentration (IC50) was 17 ± 6 µM in data set [2], 32.5 ± 7 µM in data set [3] and 93 ± 16 µM in data set [5].

On to `Cc1ccc2nc(-c3ccc4nc(-c5ccc(NC(=O)c6ccc(C(C)(C)C)cc6)cc5)sc4c3)sc2c1S(=O)(=O)O` [compound 9], for which the IC50 in data set [1] is 4 ± 0.5 µM; in data set [2] it was 8.2 ± 1 µM; in data set [4], 10 ± 3.4 µM; in data set [5], above 200 µM.

Turning to `Cc1ccc2nc(-c3ccc4nc(-c5ccc(NC(=O)c6cccc(Cl)c6)cc5)sc4c3)sc2c1S(=O)(=O)O` [compound 13], the IC50 was 4 ± 0.8 µM in data set [1]; 2.6 ± 1 µM in data set [2]; 5.9 ± 2 µM in data set [3]; 5.1 ± 0.9 µM in data set [4]; 24 ± 5 µM in data set [5].

On to `Cc1ccc2nc(-c3ccc4nc(-c5ccc(NC(=O)c6cc(F)cc(C(F)(F)F)c6)cc5)sc4c3)sc2c1S(=O)(=O)O` [compound 23], for which the IC50 was 11 ± 5.7 µM in data set [1], 28 ± 7 µM in data set [2], 9.8 ± 3 µM in data set [3] and above 200 µM in data set [5].

As to `COC(=O)c1ccc(C(=O)Nc2ccc(-c3nc4ccc(-c5nc6ccc(C)c(S(=O)(=O)O)c6s5)cc4s3)cc2)cc1.N` [compound 5], the IC50 in data set [1] is 0.4 ± 0.1 µM; in data set [2] it was 9.7 ± 4.6 µM; in data set [4] it was 7.9 ± 2.5 µM; in data set [5], above 200 µM. Further, the “times more compound needed to inhibit RNA unwinding than ATP hydrolysis” value in data set [4] (DENV NS3h, unwinding vs ATPase) is “About 20 times”.

On to `Cc1ccc2nc(-c3ccc4nc(-c5ccc(NC(=O)c6cccc(C(F)(F)F)c6F)cc5)sc4c3)sc2c1S(=O)(=O)O` [compound 18], for which the results for the IC50 in data set [1], in data set [2] and in data set [5] were 4.3 ± 0.3 µM, 9.2 ± 3 µM and 42 ± 14 µM, respectively.

As for `Cc1ccc2nc(-c3ccc4nc(-c5ccc(NC(=O)c6ccc(C(F)(F)F)c(F)c6)cc5)sc4c3)sc2c1S(=O)(=O)O` [compound 19], the IC50 in data set [1] was 3.5 ± 1.1 µM; in data set [2] it was 17 ± 7 µM; in data set [3] it was 5.4 ± 2 µM; in data set [5] it was 55 ± 42 µM.

Take `Cc1ccc2nc(-c3ccc4nc(-c5ccc(NC(=O)c6ccc(N(C)C)cc6)cc5)sc4c3)sc2c1S(=O)(=O)O` [compound 10]: the IC50 in data set [1] is 3.4 ± 0.3 µM; in data set [2], 11 ± 6.7 µM; in data set [3] it was 8.6 ± 2 µM; in data set [5] it was above 200 µM.

Take `Cc1cccc(C)c1N(CC(=O)Nc1ccc(-c2ncon2)cc1)C(=O)C1CCS(=O)(=O)CC1` [amenamevir]: the IC50 in data set [6] (HSV helicase) was 0.078 µM.

For the compound `Cc1ccc2nc(-c3ccc4nc(-c5ccc(NC(=O)c6cccc(C(F)(F)F)c6)cc5)sc4c3)sc2c1S(=O)(=O)O` [compound 16], the IC50 is 9.7 ± 3.1 µM in data set [1], 20 ± 12 µM in data set [2], 22.4 ± 8 µM in data set [3] and above 200 µM in data set [5].

With `Cc1ccc2nc(-c3ccc4nc(-c5ccc(NC(=O)c6ccc(Cl)c(Cl)c6)cc5)sc4c3)sc2c1S(=O)(=O)O` [compound 14], the IC50 is 2.7 ± 0.2 µM in data set [1], 3.7 ± 1 µM in data set [2], 3.6 ± 0.9 µM in data set [4] and 53 ± 3 µM in data set [5].

Regarding `Cc1ccc2nc(-c3ccc4nc(-c5ccc(NC(=O)c6ccc(N)cc6)cc5)sc4c3)sc2c1S(=O)(=O)O` [compound 2], the half-inhibitory concentration (IC50) in data set [1] was 2.8 ± 0.6 µM; in data set [2], 10 ± 2.4 µM; in data set [4] it was 7.6 ± 1.6 µM; in data set [5], 58 ± 10 µM.

For `Cc1ccc2nc(-c3ccc4nc(-c5ccc(NC(=O)c6cc(C(F)(F)F)ccc6F)cc5)sc4c3)sc2c1S(=O)(=O)O` [compound 21], the IC50 in data set [1] was 3.8 ± 0.2 µM; in data set [2], 6.4 ± 2 µM; in data set [3], 7.5 ± 2 µM; in data set [4], 5.4 ± 1.3 µM; in data set [5] it was 16 ± 2 µM.

Regarding `Cc1ccc2nc(-c3ccc4nc(-c5ccc(NC(=O)c6ccc(Br)cc6)cc5)sc4c3)sc2c1S(=O)(=O)O` [compound 11], the half-maximal inhibitory concentration (IC50) in data set [1] is 1.1 ± 0.1 µM; in data set [2], 5.2 ± 4 µM; in data set [4], 5 ± 1.2 µM; in data set [5] it was 21 ± 6 µM.

For `Cc1cc(N2C(=O)C(O)=C(C(=O)c3ccc(C)o3)C2c2cc(Cl)cc(Cl)c2)no1` (stereo not drawn) [compound 25], in data set [7], the “effect on West Nile virus plaque-forming units (in words)” value was “lowering plaque-forming units (pfu) to the greatest extent”.

`Cc1ccc(C(=O)Nc2ccc(-c3nc4ccc(-c5nc6ccc(C)c(S(=O)(=O)O)c6s5)cc4s3)cc2)cc1` [compound 7]: the IC50 is 1.1 ± 0.2 µM in data set [1]; 3.3 ± 0.3 µM in data set [2]; 3.9 ± 1 µM in data set [3]; 4.3 ± 1.9 µM in data set [4]; 61 ± 1 µM in data set [5].

Turning to `Cc1ccc2nc(-c3ccc4nc(-c5ccc(NC(=O)c6ccc7nc(-c8ccc(N)cc8)sc7c6)cc5)sc4c3)sc2c1S(=O)(=O)O.N` [compound 24], the results for the half-inhibitory concentration (IC50) in data set [1], in data set [3] and in data set [4] were 0.5 ± 0.1 µM, 2 ± 0.7 µM and 1.5 ± 0.2 µM, respectively. Further, the “TI (CC50/replicon EC50)” value in data set [8] (BHK cell viability CC50 / replicon EC50) was 17. Besides, the “inhibition of DENV replicon (in words)” value in data set [8] (concentration-response) was “reduced replication of a subgenomic DENV replicon in cells in a concentration-dependent manner”. The “inhibition of replicon content in concentration-response assays” value in data set [8] (eight-point two-fold dilution series starting at 100 μM) is reported as “more than 90%”. Also, in data set [8] (read-out: replicon EC50, BHK cell DENV replicon content, 72 h), the EC50 was found to be 7.1 ± 3 µM.

Take `Cc1ccc2nc(-c3ccc4nc(-c5ccc(NC(=O)c6ccccc6C(F)(F)F)cc5)sc4c3)sc2c1S(=O)(=O)O` [compound 15]: the IC50 in data set [1] is 5.4 ± 0.8 µM; in data set [2] it was 14 ± 1 µM; in data set [3], 22.8 ± 5 µM; in data set [5], 71 ± 23 µM.

As for `Cc1ccc2nc(-c3ccc4nc(-c5ccc(NC(=O)c6ccc(F)cc6)cc5)sc4c3)sc2c1S(=O)(=O)O` [compound 3], the IC50 was 3 ± 0.4 µM in data set [1], 5.2 ± 0.6 µM in data set [2], 6.6 ± 0.9 µM in data set [4] and 32 ± 7 µM in data set [5].

Turning to `Cc1nc(N(C)C(=O)Cc2ccc(-c3ccccn3)cc2)sc1S(N)(=O)=O` [BAY 57-1293], in data set [6] (purified HSV helicase), the IC50 is 0.03 µM.

One may read the IC50 as the concentration that inhibits the measured activity by half. By EC50 is commonly meant the concentration needed to bring the measured effect to its halfway point.

The values are drawn from PMC4444071 (ACS infectious diseases, 2015).
